In ChEMBL document CHEMBL4145692, “Discovery of a Locally and Orally Active CXCL12 Neutraligand (LIT-927) with Anti-inflammatory Effect in a Murine Model of Allergic Airway Hypereosinophilia” (J Med Chem, 2018):
Calls of active or inactive are those of the source. The rule behind the calls is not given here.

Columns and labels:
[1] = target: T1, Stromal cell-derived factor 1 (Homo sapiens, UniProt P48061); test: Binding affinity to Texas Red-labelled CXCL12 (unknown origin) assessed as inhibition of CXCL12-Texas Red binding to EGFP-labeled human CXCR4 expressed in HEK293 cell membranes pre-incubated for 1 hr by FRET-based binding assay
T1 sequence (P48061 whole entry): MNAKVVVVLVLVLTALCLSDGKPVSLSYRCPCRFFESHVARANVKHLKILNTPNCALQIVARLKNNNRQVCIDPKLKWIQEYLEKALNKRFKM
Method in brief: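 HEK-293 cells stably expressing human EGFP-CXCR4, 10⁶ cells/ml in HEPES buffer pH 7.4 with 0.1% BSA, 21 °C. CXCL12-Texas Red (100 nM) was preincubated 1 h at room temperature with compound or DMSO, then added at t=150 s. FRET read as loss of EGFP emission at 510 nm (excitation 470 nm) up to equilibrium. Ki from dose-response curves.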

[2] = target: T1, Stromal cell-derived factor 1; test: Binding affinity to CXCL12 (unknown origin) assessed as inhibition of CXCL12 -induced increase in intracellular calcium level in EGFP-tagged CXCR4 expressing HEK cells at 10 uM; assay type: cell-based
Method in brief: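 TRIC-r calcium assay, neutraligand protocol. Compound at 10 μM (DMSO control) tested against calcium responses triggered by 5 nM of each chemokine on its receptor line: CXCL12 on EGFP-CXCR4⁺ HEK, CCL17 or CCL22 on EGFP-CCR4⁺ HEK, CCL5 on EGFP-CCR5⁺ HEK, CCL2 on EGFP-CCR2⁺ HEK. Mean ± SD, n=3.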

[3] = Chemical stability in pH 7.4 PBS/Cdx buffer assessed as parent compound remaining at 10 uM incubated for 24 hrs by RP-HPLC method; assay type: physicochemical; conditions: read-out: Stability
Method in brief: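 Compound diluted from DMSO stock to 10 μM final (1% DMSO) in PBS pH 7.4, or in PBS with 10% w/w (2-hydroxypropyl)-β-cyclodextrin. Sampled at t0, 2, 4, 6 and 24 h and injected directly onto RP-HPLC. Percent remaining relative to t0 from peak area.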

Mus musculus [4] = test: Anti-asthma activity in Balb/c mouse model of mouse model of hypereosinophilia assessed as inhibition of eosinophil recruitment at 1400 umol/kg, po dosed intranasally 2 hrs before ovalbumin challenge by hemocytometry; assay type: functional; conditions: in the assay text read “po dosed” for “po dosed intranasally”
Method in brief: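 OVA-sensitized 9-week-old male Balb/c mice (50 μg OVA on 2 mg alum i.p., days 0–2; intranasal OVA 10 μg, days 5–7). Compound at 1400 μmol/kg in PBS/MC 0.5%/Tween 80 0.05% given by gavage 2 h before each challenge. BAL 24 h after the last challenge; eosinophils counted by hemocytometer and Diff-Quick cytospin (≥400 cells); n=6/group.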

Mus musculus [5] = test: Toxicity in Balb/c mouse model of hypereosinophilia assessed as reduction in body weight at 350 umol/kg, ip dosed daily 2 hrs before allergen challenge for 3 days and measured 24 hrs after last dose; assay type: organism-based; parameters: scale not given: the % may be the effect or the level left; conditions: in vivo
Method in brief: (§1)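 Same OVA model with i.p. dosing 2 h before each of the three challenges: neutraligands 350 μmol/kg in PBS/CMC 1%, AMD3100 12.6 μmol/kg, dexamethasone 2.5 μmol/kg. Body and spleen weight loss recorded 24 h after three daily administrations; n=6/group.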

[6] = target: T2, C-C motif chemokine 5 (Homo sapiens) (UniProt P13501); test: Binding affinity to CCL5 (unknown origin) assessed as inhibition of CCL5-induced increase in intracellular calcium level in EGFP-tagged CCR5 expressing HEK cells at 10 uM
T2 sequence (whole entry): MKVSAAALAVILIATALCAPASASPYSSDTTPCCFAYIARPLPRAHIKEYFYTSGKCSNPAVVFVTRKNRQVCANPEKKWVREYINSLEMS

Mus musculus [7] = test: Toxicity in Balb/c mouse model of hypereosinophilia assessed as prostration at 350 umol/kg, ip dosed daily 2 hrs before allergen challenge for 10 days and measured 24 hrs after last dose; assay type: organism-based; conditions: in vivo
Method in brief: (§2)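 Mice given 10 daily administrations at 350 μmol/kg. Monitored for weight loss and for signs of toxicity, including prostration and bristly hair.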

Mus musculus [8] = test: Toxicity in Balb/c mouse model of hypereosinophilia assessed as induction of bristly hair at 350 umol/kg, ip dosed daily 2 hrs before allergen challenge for 10 days and measured 24 hrs after last dose; assay type: organism-based; conditions: in vivo; method in brief: as §2
Mus musculus [9] = test: Inhibition of macrophages infiltration in Balb/c mouse model of 8 day model of allergic eosinophilic airway inflammation at 300 nmol/kg dosed intranasally 2 hrs before ovalbumin challenge by hemocytometry; assay type: functional, organism-based
Mus musculus [10] = test: Inhibition of eosinophil infiltration in Balb/c mouse model of 8 day model of allergic eosinophilic airway inflammation dosed intranasally 2 hrs before ovalbumin challenge by hemocytometry; assay type: functional, organism-based
Method in brief: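 Same intranasal OVA model with dose-response treatment in PBS/Cdx 10% given 2 h before each challenge. Percent inhibition of BAL eosinophil recruitment; mean ± SEM, n=6/group.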

[11] = target: T3, C-C motif chemokine 17 (Homo sapiens) (UniProt Q92583); test: Binding affinity to CCL17 (unknown origin) assessed as inhibition of CCL17-induced increase in intracellular calcium level in EGFP-tagged CCR4 expressing HEK cells at 10 uM
T3 sequence (whole entry): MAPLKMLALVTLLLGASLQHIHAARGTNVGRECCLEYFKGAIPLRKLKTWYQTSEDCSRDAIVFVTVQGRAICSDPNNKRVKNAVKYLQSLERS

[12] = target: C-C motif chemokine 2 (Homo sapiens) (UniProt P13500); test: Binding affinity to CCL2 (unknown origin) assessed as inhibition of CCL2-induced increase in intracellular calcium level in EGFP-tagged CCR2 expressing HEK cells at 10 uM
Chain of C-C motif chemokine 2 (Homo sapiens) (P13500 24-99 limits assumed): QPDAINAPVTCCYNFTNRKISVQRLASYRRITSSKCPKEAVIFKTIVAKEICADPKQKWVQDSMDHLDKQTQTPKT

[13] = target: T4, C-C motif chemokine 22 (Homo sapiens) (UniProt O00626); test: Binding affinity to CCL22 (unknown origin) assessed as inhibition of CCL22-induced increase in intracellular calcium level in EGFP-tagged CCR4 expressing HEK cells at 10 uM
T4 sequence (whole entry): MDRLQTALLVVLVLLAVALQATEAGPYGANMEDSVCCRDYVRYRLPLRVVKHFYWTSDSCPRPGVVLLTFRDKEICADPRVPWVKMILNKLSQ

[14] = Thermodynamic solubility in pH 7.4 PBS/Cdx buffer incubated for 24 hrs at 22 degC by HPLC method; assay type: physicochemical; conditions: read-out: Therm_solubility
Method in brief: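 Powder dissolved to saturation in pH 7.4 PBS (100 mM sodium phosphate, 150 mM NaCl), or in PBS with 10% Cdx, and shaken 24 h. After centrifugation, supernatant quantified by HPLC against a per-compound calibration line prepared from the DMSO stock.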

Mus musculus [15] = test: Toxicity in Balb/c mouse model of hypereosinophilia assessed as reduction in body weight at 12.6 umol/kg, ip dosed daily 2 hrs before allergen challenge for 3 days and measured 24 hrs after last dose; assay type: organism-based; conditions: in vivo; method in brief: as §1
Mus musculus [16] = test: Toxicity in Balb/c mouse model of hypereosinophilia assessed as reduction in spleen weight at 12.6 umol/kg, ip dosed daily 2 hrs before allergen challenge for 3 days and measured 24 hrs after last dose; assay type: organism-based; conditions: in vivo; method in brief: as §1
Mus musculus [17] = test: Toxicity in Balb/c mouse model of hypereosinophilia assessed as toxic signs at 350 umol/kg, ip dosed daily 2 hrs before allergen challenge for 10 days and measured 24 hrs after last dose; assay type: organism-based; conditions: in vivo; method in brief: as §2

In the case of `COc1cc(-c2cc(-c3ccc(Cl)cc3)nc(=O)[nH]2)ccc1O`, the Ki [1] is reported as 267 nM, the inhibition [2] is reported as “Active” and the remaining at 24 h, 10 µM [3] is reported as 100%. The inhibition in vivo at 1400 µmol/kg (Mus musculus [4]) was 62%, the Activity (Mus musculus [5]) was 0% and the inhibition [6] was “inactive”. The Activity (Mus musculus [7]) was “Non-Toxic”, the Activity (Mus musculus [8]) was “Non-Toxic” and the inhibition (Mus musculus [9]) was “inactive”. For the same compound, the IC50 (Mus musculus [10]) was 310 nmol/kg, the inhibition [11] was “inactive” and the inhibition [12] was “inactive”. For the same compound, the inhibition [13] was “inactive”, the solubility thermodynamic at 24 h [14] was > 5 mM and the Activity (Mus musculus [15]) was “Non-Toxic”. The Activity (Mus musculus [16]) was “Non-Toxic” and the Activity (Mus musculus [17]) was “Non-Toxic”.
